Assays:
[1] = Cytotoxicity against human hFB-hTERT6 cells after 72 hrs by MTT assay; format: cell-based; conditions: hFB-hTERT6, 72 h
Procedure, shortened: (§1)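 Cells are exposed to compound for 72 h, and viability is then read by MTT assay. IC50 is reported as the mean of 3 independent measurements with SD. hFB-hTERT6 is a non-malignant human skin fibroblast line.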

K562 = experiment: Cytotoxicity against human K562 cells after 72 hrs by MTT assay; format: functional, cell-based; conditions: K562, 72 h; procedure, shortened: as §1
Streptomyces fradiae [2] = experiment: Antibacterial activity against Streptomyces fradiae ATCC 19609 at 10 nmol/disk after 24 hrs; format: functional
Procedure, shortened: (§2)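 Disk diffusion assay. Streptomyces fradiae spores are mixed into MG soft agar (0.7% agar, pH 7.5) and poured over MG agar plates (2% agar), 10⁷ spores per dish. After the agar sets, paper disks impregnated with compound are placed on the plates. Plates are incubated 24 h at 28 °C, and the diameter of the growth-inhibition halo around each disk is measured.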

Streptomyces fradiae [3] = experiment: Antibacterial activity against Streptomyces fradiae ATCC 19609 at 100 nmol/disk after 24 hrs; format: functional; procedure, shortened: as §2
Streptomyces fradiae [4] = experiment: Antibacterial activity against Streptomyces fradiae ATCC 19609 at 0.1 nmol/disk after 24 hrs; format: functional; procedure, shortened: as §2
HCT-116 = experiment: Cytotoxicity against human HCT116 cells after 72 hrs by MTT assay; format: functional, cell-based; conditions: HCT-116, 72 h; procedure, shortened: as §1
Streptomyces fradiae [5] = experiment: Antibacterial activity against Streptomyces fradiae ATCC 19609 at 1 nmol/disk after 24 hrs; format: functional; procedure, shortened: as §2
Streptomyces fradiae [6] = experiment: Antibacterial activity against Streptomyces fradiae ATCC 19609 at 0.001 nmol/disk after 24 hrs; format: functional
Procedure, shortened: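 Disk diffusion on S. fradiae: spore suspension mixed into MG soft agar (0.7%), pH 7.5, poured over MG agar (2%) at 10⁷ spores per dish; after solidification, paper disks carrying test compound laid on lawn; grown 24 h at 28 °C; growth-inhibition halo diameter around disks measured.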

CC[C@H]1/C=C/C=C/C[C@@H](C)[C@H](O)[C@@](C)(O)C(=O)[C@@H](C)[C@H](O)[C@@H](C)C(=O)[C@@H](C)[C@H](O)[C@@H](C)/C=C/C(=O)O[C@@H]2[C@H](C)[C@H](CC1)O[C@]1(CC[C@H](C)[C@H](C[C@H](C)n3cc(C(=O)OC)nn3)O1)[C@H]2C
IC50 [1]: 2000 nM
IC50 (K562): 150 nM
diameter of the inhibition zone (DIZ) (Streptomyces fradiae [2]): 8 mm

CC[C@H]1/C=C/C=C/C[C@@H](C)[C@H](O)[C@@](C)(O)C(=O)[C@@H](C)[C@H](O)[C@@H](C)C(=O)[C@@H](C)[C@H](O)[C@@H](C)/C=C/C(=O)O[C@@H]2[C@H](C)[C@H](CC1)O[C@]1(CC[C@H](C)[C@H](C[C@H](C)n3cc(C(=O)O)nn3)O1)[C@H]2C
IC50 [1]: > 50000 nM
diameter of the inhibition zone (DIZ) (Streptomyces fradiae [3]): 8 mm
IC50 (K562): > 12500 nM

CC[C@H]1/C=C/C=C/C[C@@H](C)[C@H](O)[C@@](C)(O)C(=O)[C@@H](C)[C@H](O)[C@@H](C)C(=O)[C@@H](C)[C@H](O)[C@@H](C)/C=C/C(=O)O[C@@H]2[C@H](C)[C@H](CC1)O[C@]1(CC[C@H](C)[C@H](C[C@H](C)n3cc(-c4ccccc4)nn3)O1)[C@H]2C
IC50 [1]: 3000 nM
diameter of the inhibition zone (DIZ) (Streptomyces fradiae [4]): 7.5 mm
IC50 (K562): 150 nM

CC[C@H]1/C=C/C=C/C[C@@H](C)[C@H](O)[C@@](C)(O)C(=O)[C@@H](C)[C@H](O)[C@@H](C)C(=O)[C@@H](C)[C@H](O)[C@@H](C)/C=C/C(=O)O[C@@H]2[C@H](C)[C@H](CC1)O[C@]1(CC[C@H](C)[C@H](C[C@H](C)N=[N+]=[N-])O1)[C@H]2C
IC50 [1]: 1900 nM
IC50 (HCT-116): 200 nM
IC50 (K562): 140 nM
diameter of the inhibition zone (DIZ) (Streptomyces fradiae [5]): 7.5 mm

CC[C@H]1/C=C/C=C/C[C@@H](C)[C@H](O)[C@@](C)(O)C(=O)[C@@H](C)[C@H](O)[C@@H](C)C(=O)[C@@H](C)[C@H](O)[C@@H](C)/C=C/C(=O)O[C@@H]2[C@H](C)[C@H](CC1)O[C@]1(CC[C@H](C)[C@H](C[C@H](C)n3cc(C(=O)NCCN(C)C)nn3)O1)[C@H]2C
IC50 [1]: 2000 nM
IC50 (HCT-116): 700 nM
IC50 (K562): 220 nM
diameter of the inhibition zone (DIZ) (Streptomyces fradiae [5]): 8 mm

CC[C@H]1/C=C/C=C/C[C@@H](C)[C@H](O)[C@@](C)(O)C(=O)[C@@H](C)[C@H](O)[C@@H](C)C(=O)[C@@H](C)[C@H](O)[C@@H](C)/C=C/C(=O)O[C@@H]2[C@H](C)[C@H](CC1)O[C@]1(CC[C@H](C)[C@H](C[C@@H](C)OS(C)(=O)=O)O1)[C@H]2C
diameter of the inhibition zone (DIZ) (Streptomyces fradiae [4]): 9.5 mm
IC50 (HCT-116): 6400 nM
IC50 (K562): 5800 nM

CC[C@@H]1/C=C/C=C/C[C@H](C)[C@H](O)[C@](C)(O)C(=O)[C@H](C)[C@@H](O)[C@H](C)C(=O)[C@H](C)[C@@H](O)[C@H](C)/C=C/C(=O)O[C@H]2[C@@H](C)[C@@H](CC1)O[C@@]1(CC[C@@H](C)[C@@H](C[C@H](C)O)O1)[C@@H]2C [OLIGOMYCIN A]
IC50 [1]: 7500 nM
diameter of the inhibition zone (DIZ) (Streptomyces fradiae [6]): 10 mm
IC50 (HCT-116): 1000 nM
IC50 (K562): 160 nM
